# Measurements from ChEMBL document CHEMBL4342481, “Spiro-oxindole Piperidines and 3-(Azetidin-3-yl)-1H-benzimidazol-2-ones as mGlu2 Receptor PAMs” (ACS Med Chem Lett, 2020).
# Key:
# [1] = Positive allosteric modulation of mGlu2 receptor in CHO cell membranes preincubated for 30 mins in presence of 4 uM glutamate followed by [35S]GTPgammaS addition and measured after 30 mins by scintillation counting analysis; design: species or system Cricetulus griseus
# Summary of the method: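 No absolute EC50 was given where the concentration–response curve reached no clear upper plateau.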
# CHO [2] = assay: Positive allosteric modulation of mGlu2 receptor in CHO cell membranes preincubated for 30 mins in presence of 4 uM glutamate followed by [35S]GTPgammaS addition and measured after 30 mins by scintillation counting analysis relative to control; settings: Cricetulus griseus
# Summary of the method: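 EMAX is the % response, given as the median of at least two experiments with standard deviation.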
# CHO [3] = assay: Positive allosteric modulation of mGlu2 receptor in CHO cell membranes at 1 uM preincubated for 30 mins in presence of 4 uM glutamate followed by [35S]GTPgammaS addition and measured after 30 mins by scintillation counting analysis; settings: Cricetulus griseus
# [4] = Stability in human liver microsomes assessed as percentage of compound metabolized at 5 uM after 15 mins; type: ADME, Microsome; settings: for metabolised at 0.25 h, 5 µM: liver microsomes, read-out: Drug metabolism
# [5] = Stability in rat liver microsomes assessed as percentage of compound metabolized at 5 uM after 15 mins; type: ADME, Microsome; settings: for metabolised at 0.25 h, 5 µM: liver microsomes, read-out: Drug metabolism
# [6] = Brain to plasma permeability coefficient, Kp in Sprague-Dawley rat at 10 mg/kg, po after 2 hrs; type: ADME, organism-based
# Summary of the method: (§1)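 Single oral dose to male Sprague–Dawley rats (n = 1), given as a suspension in 20% HP-β-CD at pH 7, at 10 or 30 mg/kg. Plasma (ng/mL) and brain (ng/g) levels were taken at 2 and 4 h. Kp is the brain/plasma partition coefficient at 2 h.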
# [7] = Drug level in Sprague-Dawley rat plasma at 10 mg/kg, po after 2 hrs; type: ADME, organism-based; summary of the method: as §1
# [8] = Drug level in Sprague-Dawley rat plasma at 10 mg/kg, po after 4 hrs; type: ADME, organism-based; summary of the method: as §1
# [9] = Drug concentration in Sprague-Dawley rat brain at 10 mg/kg, po after 2 hrs; type: ADME, organism-based; settings: read-out: Drug uptake; summary of the method: as §1
# [10] = Drug concentration in Sprague-Dawley rat brain at 10 mg/kg, po after 4 hrs; type: ADME, organism-based; settings: for concentration at 4 h: Sprague-Dawley, brain, read-out: Drug uptake; summary of the method: as §1
# [11] = Brain to plasma permeability coefficient, Kp in Sprague-Dawley rat at 30 mg/kg, po after 2 hrs; type: ADME, organism-based; summary of the method: as §1
# [12] = Drug level in Sprague-Dawley rat plasma at 30 mg/kg, po after 2 hrs; type: ADME, organism-based; summary of the method: as §1
# [13] = Drug level in Sprague-Dawley rat plasma at 30 mg/kg, po after 4 hrs; type: ADME, organism-based; summary of the method: as §1
# [14] = Drug concentration in Sprague-Dawley rat brain at 30 mg/kg, po after 2 hrs; type: ADME, organism-based; settings: read-out: Drug uptake; summary of the method: as §1
# [15] = Drug concentration in Sprague-Dawley rat brain at 30 mg/kg, po after 4 hrs; type: ADME, organism-based; settings: read-out: Drug uptake; summary of the method: as §1
# MDR1 [16] = assay: Efflux ratio of permeability in pig LLC-PK1 cells transfected with MDR1; type: ADME, cell-based, Sus scrofa
# MDR1 [17] = assay: Permeability in pig LLC-PK1 cells transfected with MDR1 gene; type: ADME, cell-based, Sus scrofa; settings: read-out: permeability
# [18] = target: Adenosine receptor A2b (Homo sapiens) (UniProt P29275); assay: Displacement of radioligand from human adenosine A2B receptor
# [19] = microsomes, 0.25 h, 5 µM, BLD = below limit of detection
# Chain of Adenosine receptor A2b (Homo sapiens) (P29275 whole entry, looked up): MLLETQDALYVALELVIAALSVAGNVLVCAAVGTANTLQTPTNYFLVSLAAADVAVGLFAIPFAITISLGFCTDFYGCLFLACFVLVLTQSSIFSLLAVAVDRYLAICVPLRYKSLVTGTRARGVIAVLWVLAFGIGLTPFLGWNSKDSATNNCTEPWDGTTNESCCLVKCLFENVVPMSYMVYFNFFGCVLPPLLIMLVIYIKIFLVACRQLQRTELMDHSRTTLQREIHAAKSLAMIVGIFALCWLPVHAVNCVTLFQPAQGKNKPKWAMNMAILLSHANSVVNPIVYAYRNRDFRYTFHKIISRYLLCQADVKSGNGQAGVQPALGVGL
SMILES,EC50 [1] [nM],"metabolised at 0.25 h, 5 µM [4] [%]","metabolised at 0.25 h, 5 µM [5] [%]",Emax (CHO [2]) [%],Activity (CHO [3]) [%],also measured
Cc1ccc(N2CCC3(CC2)C(=O)Nc2ccc(Br)cc23)nn1,,17,69,228,36,
O=C1Nc2ccc(C3CC3)cc2C12CCN(c1ccc(Cl)nn1)CC2,630,45,100,169,105,
CCNc1cc(N2CC(n3c(=O)[nH]c4ccc(Br)cc43)C2)nnc1Cl,230,9,26,241,,Kp at 2 h [6]: 0.07; concentration at 2 h [7]: 254 ng/mL; concentration at 4 h [8]: 416 ng/mL; concentration at 2 h [9]: 18 ng/g; concentration at 4 h [10]: 18 ng/g
O=C1Nc2ccc(Br)cc2C12CCN(c1cccnn1)CC2,,,,141,7,
CCOc1cc(N2CC(n3c(=O)[nH]c4cc(C(F)(F)F)ccc43)C2)ncc1Cl,80,4,12,218,,Kp at 2 h [11]: 0.14; concentration at 2 h [12]: 2660 ng/mL; concentration at 4 h [13]: 5090 ng/mL; concentration at 2 h [14]: 371 ng/g; concentration at 4 h [15]: 996 ng/g; efflux ratio (MDR1 [16]): 1.24; Papp (MDR1 [17]): 9 ×10⁻⁶ cm/s
CCNc1cc(N2CC(n3c(=O)[nH]c4ccccc43)C2)ncc1Cl,120,27,88,381,,
O=C1Nc2ccc(Br)cc2C12CCN(c1ccc(Cl)nn1)CC2,1020,8,25,232,100,
O=C1Nc2ccc(Cl)cc2C12CCN(c1ccc(Cl)nn1)CC2,1000,8,76,187,80,
O=C1Nc2ccc(Br)cc2C12CCN(c1ccc(C(F)(F)F)nn1)CC2,400,4,20,53,46,
CCOc1cc(N2CCC3(CC2)C(=O)Nc2ccc(Br)cc23)nnc1Cl,210,11,58,380,203,"Kp at 2 h [6]: 0.37; concentration at 2 h [7]: 49 ng/mL; concentration at 4 h [8]: 17 ng/mL; concentration at 2 h [9]: 18 ng/g; Drug uptake ([10]; in vivo, 4 h, BLD = below limit of detection): Bld"
O=C1Nc2ccccc2C12CCN(c1ccc(Cl)nn1)CC2,,45,95,217,24,
O=C1Nc2cc(Br)ccc2C12CCN(c1ccc(Cl)nn1)CC2,,,,183,76,
O=C1Nc2cccc(Br)c2C12CCN(c1ccc(Cl)nn1)CC2,,,,108,31,
O=C1Nc2ccc(F)cc2C12CCN(c1ccc(Cl)nn1)CC2,,11,57,184,31,
CCOc1cc(N2CCC3(CC2)C(=O)Nc2ccc(Br)cc23)nnc1C(F)(F)F,130,9,43,216,160,Kp at 2 h [6]: 1.4; concentration at 2 h [7]: 260 ng/mL; concentration at 4 h [8]: 220 ng/mL; concentration at 2 h [9]: 310 ng/g; concentration at 4 h [10]: 290 ng/g; IC50 [18]: 790 nM
CCOc1ccc(N2CCC3(CC2)C(=O)Nc2ccc(Br)cc23)nn1,> 10000,7,31,52,5,

# Now from value to compound, other results behind:
EC50 [1] [nM],"metabolised at 0.25 h, 5 µM [4] [%]","metabolised at 0.25 h, 5 µM [5] [%]",SMILES,Emax (CHO [2]) [%],Activity (CHO [3]) [%],also measured
3090,,,O=C1Nc2c(Br)cccc2C12CCN(c1ccc(Cl)nn1)CC2,65,9,
150,,,CCOc1nc(N2CC(n3c(=O)[nH]c4cc(C(F)(F)F)ccc43)C2)ncc1Cl,220,,"Drug metabolism [4, 19]: Bld; Drug metabolism [5, 19]: Bld"
2290,,,FC(F)(F)c1cccc(C2CCN(c3ccc(Cl)nn3)CC2)c1,128,,
280,0,23,CCNc1cc(N2CC(n3c(=O)[nH]c4ccccc43)C2)nnc1Cl,291,,Kp at 2 h [11]: 0.03; concentration at 2 h [12]: 1480 ng/mL; concentration at 4 h [13]: 842 ng/mL; concentration at 2 h [14]: 48 ng/g; concentration at 4 h [15]: 31 ng/g
10000,,,CC(C)(C)OC(=O)N1CCC2(CC1)C(=O)Nc1ccc(Br)cc12,120,,
240,8,65,CCNc1cc(N2CCC3(CC2)C(=O)Nc2ccc(Br)cc23)nnc1Cl,394,263,
270,15,46,CCOc1cc(N2CC(n3c(=O)[nH]c4ccccc43)C2)ncc1Cl,259,,Kp at 2 h [11]: 0.36; concentration at 2 h [12]: 5770 ng/mL; concentration at 4 h [13]: 5780 ng/mL; concentration at 2 h [14]: 2050 ng/g; concentration at 4 h [15]: 2370 ng/g; efflux ratio (MDR1 [16]): 1.18; Papp (MDR1 [17]): 13 ×10⁻⁶ cm/s
